Reference: ChEMBL document CHEMBL1143595, “Synthesis and activity of substituted anthraquinones against a human filarial parasite, Brugia malayi” (2005)

Experiments:
[1] = tested on: Brugia malayi; experiment: Antifilarial activity against Brugia malayi (female) at 5 ppm in the first 5 days (100% mortality); assay type: functional; settings: 120 h
[2] = tested on: Brugia malayi; experiment: Antifilarial activity against Brugia malayi (male) at 5 ppm in the first 5 days (100% mortality); assay type: functional; settings: 120 h
[3] = tested on: Brugia malayi; experiment: Compound causing 100% mortality of Brugia malayi female adult worms at 12.5 ppm concentration; assay type: functional
Summary of the method: (§1)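 Dose-response on adult female B. malayi in RPMI 1640 with penicillin/streptomycin. Concentrations ranged from 50 to 3.12 ppm, with compounds delivered in DMSO; solvent controls received 2% DMSO. Movement and mortality were monitored daily. Read-out was days to 100% worm mortality at each concentration.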

[4] = tested on: Brugia malayi; experiment: Compound causing 100% mortality of Brugia malayi female adult worms at 50 ppm concentration; assay type: functional; summary of the method: as §1
[5] = tested on: Brugia malayi; experiment: Compound causing 100% mortality of Brugia malayi female adult worms at 6.25 ppm concentration; assay type: functional; summary of the method: as §1
[6] = tested on: Brugia malayi; experiment: Compound causing 100% mortality of Brugia malayi female adult worms at 25 ppm concentration; assay type: functional; summary of the method: as §1
[7] = tested on: Brugia malayi; experiment: Compound causing 100% mortality of Brugia malayi female adult worms at 3.125 ppm concentration; assay type: functional; summary of the method: as §1
[8] = tested on: Brugia malayi; experiment: Antifilarial activity of anthraquinone against Brugia malayi (female) at 5 ppm in the first 5 days (100% mortality); assay type: functional; settings: 120 h
[9] = tested on: Brugia malayi; experiment: Antifilarial activity against Brugia malayi (female) at 5 ppm in the first 5 days (100% mortality); NM=No Mortality; assay type: functional, organism-based
[10] = tested on: Brugia malayi; experiment: Compound causing 100% mortality of Brugia malayi female adult worms at 3.125 ppm concentration; no mortality; assay type: functional, organism-based; summary of the method: as §1

O=C1c2ccc(O)c(O)c2C(=O)c2cccc(O)c21
mortality at 5 ppm [1]: 9%

CCCSc1ccc2[nH]c(NC(=O)OC)nc2c1 [ALBENDAZOLE]
mortality at 5 ppm [2]: 9% | mortality at 5 ppm [1]: 16%

O=C1c2cccc(O)c2C(=O)c2c(O)ccc(O)c21
mortality at 5 ppm [1]: 9%

Cc1cc2c(c(O)c1O)C(=O)c1ccccc1C2=O
mortality at 5 ppm [2]: 6% | Mortality [3]: 4 days | Mortality [4]: 1 days | mortality at 5 ppm [1]: 5% | Mortality [5]: 5 days | Mortality [6]: 3 days | Mortality [7]: 6 days

O=C1c2cc(O)cc(O)c2C(=O)c2cccc(O)c21
mortality at 5 ppm [1]: 7%

Cc1c(O)c(O)cc2c1C(=O)c1ccccc1C2=O
mortality at 5 ppm [8]: 7%

COc1cc2c(c(C)c1OC)C(=O)c1c(O)cccc1C2=O
mortality at 5 ppm [1]: 9%

Cc1c(O)c(O)cc2c1C(=O)c1c(O)cccc1C2=O
mortality at 5 ppm [2]: 5% | mortality at 5 ppm [1]: 3%

O=C1c2ccccc2C(=O)c2c1ccc(O)c2O [ATHRAQUINONES A]
mortality at 5 ppm [1]: 5%

O=C1c2cc(O)c(O)cc2C(=O)c2c(O)cccc21
mortality at 5 ppm [1]: 5%

COc1c(C)cc2c(c1O)C(=O)c1ccccc1C2=O
Mortality [9]: No mortality

O=C1c2ccccc2C(=O)c2c1cc(O)c(O)c2O
Mortality [3]: 4 days | Mortality [4]: 2 days | mortality at 5 ppm [1]: 5% | Mortality [5]: 5 days | Mortality [6]: 4 days | Mortality [7]: 5 days

O=C1c2ccccc2C(=O)c2c(O)ccc(O)c21 [QUINIZARIN]
mortality at 5 ppm [1]: 10%

COc1c(C)cc2c(c1O)C(=O)c1c(O)cccc1C2=O
Mortality [3]: 4 days | Mortality [9]: No mortality | Mortality [10]: no mortality | Mortality [4]: 1 days | Mortality [5]: 8 days | Mortality [6]: 2 days

O=C1c2ccccc2C(=O)c2c(O)cc(O)cc21
Mortality [9]: No mortality

Cc1cc2c(c(O)c1O)C(=O)c1c(O)cccc1C2=O
mortality at 5 ppm [2]: 5% | Mortality [3]: 4 days | Mortality [10]: no mortality | Mortality [4]: 2 days | mortality at 5 ppm [1]: 5% | Mortality [5]: 5 days | Mortality [6]: 3 days

COc1cccc2c1C(=O)c1c(cc(C)c(OC)c1O)C2=O
mortality at 5 ppm [1]: 7%

O=C1c2cccc(O)c2C(=O)c2c1ccc(O)c2O
mortality at 5 ppm [1]: 14%

COc1c(C)cc2c(c1OC)C(=O)c1ccccc1C2=O
mortality at 5 ppm [1]: 11%

O=C1c2cc(O)c(O)c(O)c2C(=O)c2cccc(O)c21
mortality at 5 ppm [2]: 6% | mortality at 5 ppm [1]: 5%
